Source: ChEMBL document CHEMBL1150687, “Three new cytotoxic sesterterpenes from a marine sponge Spongia sp” (J Nat Prod, 2003)
Converted amounts (≈) assume the structure as drawn. The source made the active and inactive calls. The calls are words filed in the database; no cut-off is given here.

Legend:
[1] = test system: L1210; assay: Cytotoxicity against mouse L1210 cells; assay type: functional, cell-based
[2] = test system: HeLa; assay: Cytotoxicity against human HeLa cells; assay type: functional, cell-based
[3] = test system: A549; assay: Cytotoxicity against human A549 cells; assay type: functional, cell-based
[4] = test system: KB; assay: Cytotoxicity against human KB cells; assay type: functional, cell-based
[5] = test system: CCRF S-180; assay: Antitumor activity against mouse S180 cells xenografted ICR/kwl mouse assessed as increase in mouse life span at 5 mg/kg, ip relative to control; assay type: functional
Outline: (§1)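 Female ICR/kwl mice (7 weeks, 19-21 g), six per group, inoculated ip with 0.1 mL sarcoma-180 suspension (1×10^7 cells/mL in saline). Compound dissolved in a little dimethylacetamide, suspended in 10% Tween 80-saline (1 mg/mL), given ip on days 1, 5 and 9 after inoculation. Survival followed; ILS (%) = (A/B − 1)×100 from weighed median survival days, treated versus untreated controls.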

[6] = test system: CCRF S-180; assay: Antitumor activity against mouse S180 cells xenografted ICR/kwl mouse assessed as increase in mouse life span at 10 mg/kg, ip relative to control; assay type: functional; outline: as §1

Row | SMILES | IC50 [1] | IC50 [2] | IC50 [3] | IC50 [4] | Activity ([5]; route intraperitoneal) | Activity ([6]; route intraperitoneal) | Activity [5] | Activity [6]
1 | CO[C@@]12[C@H](COC(N)=O)C3=C(C(=O)C(C)=C(N)C3=O)N1C[C@@H]1N[C@@H]12 [MITOMYCIN] | 0.02 µg/mL (≈ 0.0598 µM) | 0.015 µg/mL (≈ 0.0449 µM) | 0.02 µg/mL (≈ 0.0598 µM) | 0.015 µg/mL (≈ 0.0449 µM) | – | – | – | –
2 | CC1(C)CCC[C@]2(C)[C@H]3C[C@@H](O)[C@]4(C)[C@H]5COC(=O)C5=CC[C@H]4[C@]3(C)CC[C@@H]12 | 1.6 µg/mL (≈ 4.14 µM) | 16.5 µg/mL (≈ 42.7 µM) | 16.5 µg/mL (≈ 42.7 µM) | 17.1 µg/mL (≈ 44.2 µM) | 50.3% | – | – | –
3 | CC(=O)O[C@@H]1C[C@@H]2[C@@]3(C)CCCC(C)(C)[C@@H]3CC[C@@]2(C)[C@@H]2CC=C3CO[C@@H](O)[C@@H]3[C@@]12C | 2.1 µg/mL (≈ 4.88 µM) | 22.5 µg/mL (≈ 52.2 µM) | 29.4 µg/mL (≈ 68.3 µM) | 16.2 µg/mL (≈ 37.6 µM) | – | 28% | – | –
4 | CC1(C)CCC[C@]2(C)[C@H]3C[C@@H](O)[C@]4(C)[C@@H]5C(=CC[C@H]4[C@]3(C)CC[C@@H]12)C(=O)O[C@H]5O | 2.3 µg/mL (≈ 5.71 µM) | 15 µg/mL (≈ 37.3 µM) | 14.8 µg/mL (≈ 36.8 µM) | 14.3 µg/mL (≈ 35.5 µM) | – | – | inactive | –
5 | CC(=O)O[C@@H]1C[C@@H]2[C@@]3(C)CCCC(C)(C)[C@@H]3CC[C@@]2(C)[C@@H]2CC=C3C(=O)O[C@@H](O)[C@@H]3[C@@]12C | 13.2 µg/mL (≈ 29.7 µM) | 26 µg/mL (≈ 58.5 µM) | 23.7 µg/mL (≈ 53.3 µM) | 18.5 µg/mL (≈ 41.6 µM) | – | – | – | –
6 | O=c1[nH]cc(F)c(=O)[nH]1 [FLUOROURACIL] | – | – | – | – | 32.9% | – | – | Active
7 | CO[C@@H]1C[C@H]2[C@]3(C)CC[C@H]4C(C)(C)CCC[C@]4(C)[C@H]3C[C@@H](OC(C)=O)[C@]2(C)C2=C1C(=O)O[C@H]2O | 2.2 µg/mL (≈ 4.64 µM) | 5.3 µg/mL (≈ 11.2 µM) | 5.3 µg/mL (≈ 11.2 µM) | 15.6 µg/mL (≈ 32.9 µM) | – | – | – | –
8 | CC1(C)CCC[C@]2(C)[C@H]3C[C@@H](O)[C@]4(C)c5cocc5CC[C@H]4[C@]3(C)CC[C@@H]12 | > 50 µg/mL | 19.5 µg/mL (≈ 52.6 µM) | > 50 µg/mL | > 50 µg/mL | – | – | – | –
